ChEMBL document CHEMBL3877271, “Antagonizing STAT3 activation with benzo[b]thiophene 1, 1-dioxide based small molecules” (Eur J Med Chem, 2017)
The source made the active and inactive calls. The rule behind the calls is not given here.

Key:
MDA-MB-231 [1] = experiment: Induction of apoptosis in human MDA-MB-231 cells assessed as early apoptotic cells at 7 uM after 24 hrs by Annexin-V FITC/propidium iodide staining based flow cytometry (reference value: 3.8%); assay type: functional
MDA-MB-231 [2] = experiment: Induction of apoptosis in human MDA-MB-231 cells assessed as late apoptotic cells at 1 uM after 24 hrs by Annexin-V FITC/propidium iodide staining based flow cytometry (reference value: 1.8%); assay type: functional
MDA-MB-231 [3] = experiment: Induction of apoptosis in human MDA-MB-231 cells assessed as live cells at 7 uM after 24 hrs by Annexin-V FITC/propidium iodide staining based flow cytometry (reference value: 90.3%); assay type: functional
MDA-MB-231 [4] = experiment: Induction of apoptosis in human MDA-MB-231 cells assessed as late apoptotic cells at 5 uM after 24 hrs by Annexin-V FITC/propidium iodide staining based flow cytometry (reference value: 1.8%); assay type: functional
MDA-MB-231 [5] = experiment: Induction of apoptosis in human MDA-MB-231 cells assessed as increase in cleaved PARP expression at 1 to 5 uM after 24 hrs by Western blot method; assay type: functional, cell-based
Procedure, shortened: (§1)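 MDA-MB-231 cells treated 24 h, trypsinised and lysed in RIPA buffer (50 mM Tris-HCl pH 7.4, 150 mM NaCl, 0.25% deoxycholate, 1% NP-40, 1 mM EDTA, protease inhibitors). Equal total protein from whole-cell lysates immunoblotted; Stattic 5 µM used as comparator.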

[6] = Effect on total STAT3 protein level in human MDA-MB-231 cells at 1 to 5 uM after 24 hrs by Western blot method; assay type: cell-based; conditions: mda-mb-231, 24 h; procedure, shortened: as §1
Mus musculus = experiment: Toxicity in ICR mouse implanted with mouse 4T1 cells assessed as body weight loss at 10 mg/kg, ip daily for 11 days measured daily during compound dosing; assay type: organism-based; conditions: in vivo, 264 h
Procedure, shortened: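 4T1-bearing male ICR mice (5 weeks, 6/group), dosed i.p. with PBS/DMSO (8:2) vehicle control. Body weight recorded daily. BI% = (1 − mean treated/mean control body weight) × 100.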

MDA-MB-231 [7] = experiment: Induction of apoptosis in human MDA-MB-231 cells assessed as early apoptotic cells at 5 uM after 24 hrs by Annexin-V FITC/propidium iodide staining based flow cytometry (reference value: 3.8%); assay type: functional
[8] = Antiproliferative activity against human A549 cells after 72 hrs by MTT assay; assay type: functional, cell-based; conditions: A549, 72 h
Procedure, shortened: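 Cells in RPMI-1640 with 10% FBS, penicillin/streptomycin, 37 °C, 5% CO₂; seeded 3000-5000 cells/well, left overnight (16 h), then medium replaced with fresh medium holding serial dilutions in triplicate for 72 h. MTT read-out; viability = absorbance of treated/solvent control × 100%. Stattic served as reference.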

HCT-116 = experiment: Potency index, ratio of stattic IC50 to compound IC50 for human HCT116 cells; assay type: functional
MDA-MB-231 [9] = experiment: Induction of apoptosis in human MDA-MB-231 cells assessed as increase in cleaved caspase-3 expression at 1 to 5 uM after 24 hrs by Western blot method; assay type: functional, cell-based; procedure, shortened: as §1

O=S1(=O)C=Cc2cccc(Nc3cccc(C(F)(F)F)c3)c21
Activity (MDA-MB-231 [1]): 12.2% | Activity (MDA-MB-231 [2]): 3.4% | Activity (MDA-MB-231 [3]): 72.2% | Activity (MDA-MB-231 [4]): 7.2% | Activity (MDA-MB-231 [5]): Active | Activity [6]: Non-Toxic | Activity (Mus musculus): Non-Toxic | Activity (MDA-MB-231 [7]): 10.3% | IC50 [8]: 0.36 µM | Ratio IC50 (HCT-116): 1.5 - 12 | Activity (MDA-MB-231 [9]): Active
